# This is a sample that favours compounds with a hit; in the whole collection about 3.2% have one here.
# S100A4 MyoIIA: inhibitors of S100A4-myosin IIA peptide binding, primary screen, biochemical, fluorescence polarization, TAMRA-MyoIIA peptide; AID 652163, 2013; Protein S100-A4 (Homo sapiens), P26447; 0.14% of 360,000 active; inhibition, % at 10.7 µM;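 active = mean inhibition of at least 70% across replicates, with every replicate also reaching that level; inconclusive = mean inhibition reaches 70% but some replicates fall short; inactive = mean inhibition below 70%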
# Target sequence (P26447 whole entry, looked up): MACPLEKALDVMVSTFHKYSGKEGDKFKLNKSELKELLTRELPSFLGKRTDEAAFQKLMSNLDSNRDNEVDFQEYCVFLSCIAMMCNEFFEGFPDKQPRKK
#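 Assay system: human S100A4 monomer with TAMRA-labelled myosin IIA peptide / Buffer or medium: Calcium-containing HEPES buffer, pH 7.2 / Reagent: TAMRA-labelled myosin IIA heavy-chain peptide probe, 5 nM / Compound: one dose per compound / Timing: polarization read 5 min after assay mix addition, stable 5–60 min / Benchmarks: neutral control DMSO, positive control TFP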
# AF4-AF9 inh: inhibitors of AF4 peptide binding to AF9, primary screen, biochemical, AlphaScreen, biotin-AF4 peptide, FLAG-AF9, single point. 0.47% of 350,000 active. inhibition, % at 10 µM. Protein AF-9 (Homo sapiens), P42568;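 active = every replicate reaching a set inhibition limit, whatever the replicate mean, cut at about 25% in these data; inconclusive = mean inhibition reaches that limit but some replicates miss it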;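 note: 0% = plate neutral control median and 100% = total signal loss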
# Target sequence (P42568 whole entry, looked up): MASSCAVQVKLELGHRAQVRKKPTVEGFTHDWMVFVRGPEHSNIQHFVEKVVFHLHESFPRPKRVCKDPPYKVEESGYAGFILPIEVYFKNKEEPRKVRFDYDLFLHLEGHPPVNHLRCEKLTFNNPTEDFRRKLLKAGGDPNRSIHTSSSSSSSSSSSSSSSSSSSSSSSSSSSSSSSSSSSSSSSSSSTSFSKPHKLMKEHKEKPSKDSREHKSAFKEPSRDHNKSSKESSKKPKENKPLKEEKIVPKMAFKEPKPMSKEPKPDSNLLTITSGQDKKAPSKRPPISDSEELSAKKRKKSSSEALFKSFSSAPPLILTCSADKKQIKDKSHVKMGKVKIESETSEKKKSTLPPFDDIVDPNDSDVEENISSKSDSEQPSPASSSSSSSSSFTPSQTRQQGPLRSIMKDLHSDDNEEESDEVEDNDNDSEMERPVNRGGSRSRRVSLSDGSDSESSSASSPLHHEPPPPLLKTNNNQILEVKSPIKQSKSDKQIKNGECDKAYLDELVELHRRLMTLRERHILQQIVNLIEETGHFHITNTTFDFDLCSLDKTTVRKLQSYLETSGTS
# DENV2 CPE rescue: inhibitors of DENV2 cytopathic effect, primary screen, cell-based, plate reader, single concentration | DENV2-infected cells, cytopathic effect rescue | CPE inhibition, % at 9.99 µM | 1.7% of 350,000 active | AID 651640, 2012; in the data active = CPE inhibition above about 20%, passing the limit was not always enough; inconclusive = no clear call, values can overlap the other calls; tested in BHK-21 cells;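 note: 0% = median of neutral control wells and 100% = median of positive control wells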
# Cneo AK release: Cryptococcus neoformans cell lysis inducers, primary screen, AK release luminescence, single concentration. C. neoformans lysis, adenylate kinase release luminescence, 4 h; normalised: neutral wells 0, clomiphene wells 100. lysis activity, % at 15 µM. 0.2% of 360,000 active;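 active = mean lysis activity across replicates of at least 80%, whatever share of replicates individually reach that level; inactive = mean lysis activity below 80%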
#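 Test system: log-phase Cryptococcus neoformans yeast cells. Input: 5 × 10^6 yeast cells/mL. Medium: fresh YPD growth medium. Doses: single dose. Incubation: static 4 h at 37 °C with compound, 1 h detection. Measured by: luminescent adenylate kinase detection reagent. Read-out: signal increase indicating cell lysis. Benchmarks: Clomiphene.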
# PfHsp90 set2: growth inhibition of PfHsp90-expressing yeast, primary screen, antimalarial PfHsp90 inhibitor project, S. cerevisiae, BacTiter-Glo luminescence, single point, set 2. BacTiter-Glo ATP, 48 h; yeast lacking PDR1 and PDR3 efflux regulators. inhibition, % at 9.4 µM. 0.32% of 310,000 active. AID 504621, 2011;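 active = every replicate shows inhibition above about 80%, whatever the replicate mean, limit read from the data; inconclusive = mean inhibition reaches the set limit but some replicate falls short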;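 note: 0% = DMSO neutral controls and 100% = 20 µM radicicol positive controls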
# Ecoli rRNA inh: reduced GFP signal of wild-type E. coli, primary screen, bacterial rRNA inhibitor project, GFP/RFP fluorescence, OD600, single point; E. coli WT GFP vs humanized-ribosome RFP mutants, 24 h; active compounds read low; DMSO median 0, no signal -100; GFP signal change (wild-type ribosome), % (test concentration not listed); 1.6% of 350,000 active; AID 720706, 2013;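 active = significant combined selectivity score with lowered wild-type GFP, culture density cut under 30%, mutant RFP and density less affected; inactive = any of these conditions unmet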
# Starred values were filed as active, the others as inactive; ? = inconclusive; . = no result shown; ! = not active in a repeat.
SMILES,S100A4 MyoIIA,AF4-AF9 inh,DENV2 CPE rescue,Cneo AK release,PfHsp90 set2,Ecoli rRNA inh
COCC(=O)N1CCC2(CC1)CN(C(=O)Cc1ccccc1)[C@H](CO)c1c2c2ccc(OC)cc2n1C,6,-1,-1,.,.,-2
Cc1ccc(S(=O)(=O)N(C)C[C@H]2OCCCC[C@@H](C)Oc3ccc(NS(=O)(=O)c4ccc(Cl)cc4)cc3C(=O)N([C@@H](C)CO)C[C@@H]2C)cc1,-5,9,2,0,.,0
CCCc1ccc(OCc2ccc(C(=O)OC)o2)c(OC)c1,-1,5,-4,.,.,-19*
O=C(NCC[C@@H]1CC[C@@H](NS(=O)(=O)c2ccccc2)[C@@H](CO)O1)c1cc(Cl)cc(Cl)c1,5,1,-3,-1,.,-16*!
O=C(N/N=C/c1ccccn1)c1cc(-c2ccc(Cl)cc2)nc2ccccc12,1,-25,-10,-2,99*,7
O=[N+]([O-])c1ccccc1S(=O)(=O)Nc1ccc(-c2ccc3nncn3n2)cc1,-2,-1,4,.,30,2
Cc1n[nH]c(=O)c2c(NC(=O)CSc3nnc(-c4ccco4)n3C)oc(C)c12,-9,1,-3,1,-16,3
CCCNC(=O)N1CC2(CN(Cc3cccc(OC)c3)C2)c2c(n(C)c3cc(OC)ccc23)[C@H]1CO,20,?,-7,.,.,-2
O=C(NC1CCCC1)N[C@H]1C=C[C@H](CC(=O)N2CCOCC2)O[C@H]1CO,-20,2,57*,-2,.,2
Cc1noc(C)c1S(=O)(=O)Nc1ccc2c(c1)C(=O)N([C@H](C)CO)C[C@H](C)[C@@H](CN(C)S(=O)(=O)c1ccccc1)OCCCC[C@@H](C)O2,5,0,-9,-6,.,0
COc1ccc(CN(C)C[C@@H]2Oc3ccc(NC(=O)C4CC4)cc3CC(=O)N([C@@H](C)CO)C[C@@H]2C)cc1,5,-23,-2,1,.,0
Cc1ccc(N(C)C(=O)N2CCN(S(=O)(=O)c3ccc(C)cc3)CC2)cc1,4,-1,59*,0,-11,-14
C[C@@H]1CN([C@H](C)CO)C(=O)c2cc(NC(=O)Cc3ccccc3)ccc2O[C@H]1CN(C)C(=O)Nc1ccc2c(c1)OCO2,-1,1,-6,45,.,0
C[C@H]1CN([C@@H](C)CO)C(=O)c2cc(NC(=O)CCN3CCOCC3)ccc2O[C@H]1CN(C)Cc1ccc(C(=O)O)cc1,-5,-2,5,-2,.,0
Cc1noc(C)c1S(=O)(=O)N(C)C[C@H]1OCCCC[C@@H](C)Oc2ccc(NS(=O)(=O)c3ccc(Cl)cc3)cc2C(=O)N([C@@H](C)CO)C[C@@H]1C,4,0,31*,5,.,-2
C[C@@H]1CN([C@@H](C)CO)C(=O)c2cc(NC(=O)CCCN(C)C)ccc2O[C@@H](C)CCCCO[C@@H]1CN(C)Cc1ccncc1,7,-6,-1,-2,.,1
Cc1cc(C)cc(N=Cc2ccc([N+](=O)[O-])s2)c1,.,.,.,.,106*,.
COc1ccc(CC(=O)OCC(=O)Nc2cccc(Br)c2)cc1,10,-3,-8,.,15,4
C[C@@H]1CN([C@@H](C)CO)C(=O)c2cc(C3=CCCC3)cnc2O[C@@H]1CN(C)C(=O)C1CC1,.,.,.,.,.,6
COCCNC(=O)C[C@@H]1CC[C@@H]2[C@@H](COc3ccc(NC(=O)C4CCOCC4)cc3C(=O)N2C)O1,13,-3,21*,47,.,3
CCN(CC)CCNc1ccc(C)c2sc3ccc(O)cc3c(=O)c12,-8,50*,12,.,-2,-66
C[C@H]1CN([C@@H](C)CO)S(=O)(=O)c2ccc(C3=CCCC3)cc2O[C@H]1CN(C)Cc1cncnc1,13,0,15,-1,.,0
O=C(CCCc1ccccc1)c1ccc2c(c1)OCCO2,-4,7,0,36,-13,-30*
CC=Cc1ccc2n(c1=O)C[C@H]1[C@H](CO)[C@@H](C(=O)NCCC)[C@@H]2N1Cc1nccs1 (mixture of isomers),-4,0,?,-1,.,7
CCCn1c(=O)c(C(=O)NNS(=O)(=O)c2ccc(C)cc2)c(O)c2ccccc21,2,-5,35*,.,7,-49
SMILES,S100A4 MyoIIA,AF4-AF9 inh,DENV2 CPE rescue,Cneo AK release,PfHsp90 set2,Ecoli rRNA inh
CN(C)S(=O)(=O)c1ccc(C(=O)OCC(=O)c2ccc3c(c2)NC(=O)CO3)cc1,0,2,-3,-4,7,11
CCCN1C[C@@H](C)[C@@H](OC)CN(C)C(=O)c2cc(NC(=O)NC3CCCCC3)ccc2OC[C@@H]1C,6,-1,-3,-1,.,0
O=C1NC(Cc2ccc(Cl)cc2)COCc2cnnn2CCC1c1ccccc1 (configuration not stated),90*,7,-5,0,.,-1
CCc1ccc(/C=C2/SC(N3CCOCC3)=NC2=O)cc1,-3,4,-1,.,1,-19*
CCN1CCN(c2nc3c(C)cccn3c(=O)c2/C=C(\C#N)S(=O)(=O)c2ccc(Cl)cc2)CC1,-11,30*,5,.,-9,19
N#Cc1ccc(-c2ccc([C@@H]3[C@@H](CO)N4C(=O)CN(C(=O)C5CC5)C[C@@H]34)cc2)cc1,10,-20,-4,.,.,2
O=[N+]([O-])c1cccc2c(S(=O)(=O)N3CCCCC3)cccc12,4,13,53*,-4,-8,-13
C[C@@H]1CCCCO[C@H](CN(C)CC2CC2)[C@@H](C)CN([C@H](C)CO)C(=O)c2cc(NC(=O)Nc3ccc4c(c3)OCO4)ccc2O1,-21,25*,7,3,.,5
COCC(=O)N1C[C@@H]2[C@H](c3ccccc31)[C@@H](CO)N2C(=O)Nc1ccccc1F,6,-13,?,-2,.,0
O=C(NCCO)c1cc2c([nH]c3ccccc32)c(-c2ccccc2)n1,-2,-5,1,-2,6,-28*
C[C@H](CO)N1C[C@H](C)[C@@H](CN(C)Cc2ccccc2)Oc2ccc(NC(=O)Cc3cn(C)c4ccccc34)cc2C1=O,1,7,1,-61,.,4
O=C(NCc1cccnc1)c1ccc(COc2ccccc2Cl)o1,1,-3,.,.,-1,-24

# Assay outcomes from PubChem.
